An excerpt weighted towards active compounds, which were near 4.5% of everything screened.
NS3 helicase inh = blocks Hepatitis C virus NS3 helicase unwinding | NS3 helicase DNA unwinding, Cy5 molecular beacon fluorescence | inhibition, % at 10.9 µM | 290,000 compounds, 0.56% hits;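 active means inhibition above the mean of all tested compounds plus 3 SD, set per campaign, cut at about 35% in these data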;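 further: 0% = DMSO wells and 100% = thioflavine S control wells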
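System: NS3 helicase fragment of HCV / Schedule: 1 h at 25 °C / Control set: DMSO alone as 0% and 110 µM thioflavine S as 100% / Reagent: Cy5/quencher beacon DNA duplex and ATP to start / Technique: Cy5 fluorescence / Replication: singlicate / Evaluation: % inhibition of end-to-start signal ratio versus controls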
p97 ATPase inh = inhibitors of human p97 ATPase; P55072; recombinant p97 ATPase, Kinase-Glo ATP luminescence, 3 h; inhibition, % at 8 µM; 220,000 compounds, 0.42% hits; in the data active means inhibition above about 15%;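 further: 0% = DMSO vehicle and 100% = wells lacking enzyme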
Target sequence (P55072 whole entry, looked up): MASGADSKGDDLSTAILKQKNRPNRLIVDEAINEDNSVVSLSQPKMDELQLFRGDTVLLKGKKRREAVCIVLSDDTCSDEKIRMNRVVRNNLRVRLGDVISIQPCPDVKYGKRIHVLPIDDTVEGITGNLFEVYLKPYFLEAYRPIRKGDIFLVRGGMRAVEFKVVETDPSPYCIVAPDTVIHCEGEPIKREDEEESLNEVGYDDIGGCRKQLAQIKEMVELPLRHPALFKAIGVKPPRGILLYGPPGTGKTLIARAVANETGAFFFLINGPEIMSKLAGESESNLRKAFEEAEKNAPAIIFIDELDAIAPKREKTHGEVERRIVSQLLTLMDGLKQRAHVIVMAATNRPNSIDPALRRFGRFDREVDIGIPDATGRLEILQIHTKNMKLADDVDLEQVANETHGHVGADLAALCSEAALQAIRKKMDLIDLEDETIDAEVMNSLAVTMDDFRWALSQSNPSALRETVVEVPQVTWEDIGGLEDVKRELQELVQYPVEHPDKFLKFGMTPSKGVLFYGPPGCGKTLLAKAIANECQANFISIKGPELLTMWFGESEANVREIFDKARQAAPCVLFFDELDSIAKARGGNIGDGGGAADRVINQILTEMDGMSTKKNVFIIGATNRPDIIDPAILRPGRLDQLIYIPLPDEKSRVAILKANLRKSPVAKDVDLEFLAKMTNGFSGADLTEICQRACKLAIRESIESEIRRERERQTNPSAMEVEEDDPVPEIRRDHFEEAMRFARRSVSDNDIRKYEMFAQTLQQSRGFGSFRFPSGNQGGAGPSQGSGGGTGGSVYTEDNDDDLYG
M18AAP inhibitor = blocks P. falciparum M18 aspartyl aminopeptidase | recombinant PfM18AAP, H-Glu-NHMec fluorogenic cleavage | inhibition, % at 7.35 µM | 290,000 compounds, 1.2% hits | AID 1822;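 active means inhibition above the campaign mean inhibition over all tested compounds plus 3 SD, cut at about 28% in these data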;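 further: 0% = plate median of test compound wells and 100% = 2 mM ZnCl2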
CHOP UPR activ = activators of apoptotic arm of unfolded protein response (CHOP); 330,000 compounds, 0.34% hits; activation, % at 10 µM; CHO-CHOP luciferase reporter, UPR activation, luminescence; percent of tunicamycin response over DMSO baseline;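 active means at 10 µM dose, activation of 40% or more, normalized to positive control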;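 further: 100% = tunicamycin at 10 µg/mL and 0% = DMSO alone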
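assay system = CHO CHOP reporter cells | amount = 500 CHO-CHOP cells per well | buffer or medium = F12 with 10% FBS | incubation = 16-18 h cell attachment, then 6 h compound exposure, 37 °C | detection = luminescence read with Steady-Glo | read-out = percent activation relative to tunicamycin control | controls = tunicamycin high control, DMSO low control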
CHOP inh = CHOP inhibition in unfolded protein response; CHO-K1 CHOP-promoter luciferase, tunicamycin-induced, 15-18 h; inhibition, % at 10 µM; 220,000 compounds, 3.8% hits; AID 2732;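 active means compounds that reduced the stress-induced luciferase reporter signal by more than about 70% of percent inhibition, limit read from the data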;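 further: 0% = tunicamycin plus vehicle and 100% = wells without tunicamycin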
UPR XBP1 act = activators of adaptive arm of unfolded protein response (XBP1); CHO-XBP1 luciferase reporter, IRE1-XBP1 UPR activation, luminescence; percent of tunicamycin response, DMSO as zero; activation, % at 20 µM; AID 463104; 330,000 compounds, 0.33% hits;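 active means versus positive control, 20 µM dose yields 30% or more activation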;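 further: 100% = tunicamycin at 10 µg/mL and 0% = DMSO only wells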
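Material: CHO-XBP1 cells stably carrying IRE1-XBP1-driven luciferase reporter / Amount: 1000 cells per well / Compound: 20 µM, 1% DMSO / Times: 6 h treatment, 37 °C / Detection: luciferase luminescence / Measure: % activation of reporter signal versus tunicamycin and DMSO controls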
* marks the source's active call; other numbers are inactive results; . = no result given.

SMILES | NS3 helicase inh | p97 ATPase inh | M18AAP inhibitor | CHOP UPR activ | CHOP inh | UPR XBP1 act
COc1ccc(C(CNc2ccc(C(F)(F)F)cn2)N(C)C)cc1OC (stereo unspecified) | -12 | . | -9 | -1 | . | -5
COc1ccc(N(C(=O)Cc2cccs2)C(C(=O)NC2CCCC2)c2ccncc2)cc1OC (stereo unspecified) | -2 | . | -9 | -1 | . | 6
Cc1[nH]c2ccccc2c1CN1CCc2ccccc2C1 | -6 | 5 | 0 | 9 | 91* | -3
CCOc1ccccc1N1CSC2=C(C#N)C(c3c(OC)ccc4ccccc34)CC(=O)N2C1 (stereo unspecified) | 33 | 7 | 37* | 3 | -22 | 2
COC(=O)CCn1nnc(-c2ccc(C(C)C)cc2)n1 | -4 | 1 | 7 | -8 | 88* | -8
COc1ccc(C(CC(=O)c2ccccc2)CC(=O)c2ccccc2)cc1 | -12 | 1 | 4 | -2 | 4 | 3
NC(=O)c1sc2nc(-c3cccnc3)ccc2c1N | 10 | -4 | 21 | 3 | 2 | 2
O=[N+]([O-])c1c(Nc2ccccn2)cc(Cl)c2nonc12 | -2 | 14 | 7 | -11 | 108* | -11
CCOc1ccc(NS(=O)(=O)c2cc(OC)ccc2OC)cc1 | -5 | 1 | -4 | 1 | -15 | -2
Cc1cc(OCC(=O)NC2CC(C)(C)NC(C)(C)C2)c(C)cc1Br | -56 | . | 0 | 4 | . | -1
O=C(Cn1cnc2ccccc2c1=O)Nc1nnc(SCc2ccc(Cl)cc2)s1 | -2 | 7 | -7 | 0 | 86* | 0
COc1ccc(S(=O)(=O)NCCSc2ccc(C)cc2)cc1OC | -12 | -1 | -3 | 0 | 36 | -2
NC(=O)CC(NC(=O)Cc1cccc2ccccc12)c1ccc(N2CCCCCC2)c([N+](=O)[O-])c1 (stereo unspecified) | -21 | . | 1 | -2 | . | 0
CC1CCN(C(=O)Cn2c(=O)n(CCc3ccccc3)c(=O)c3ccccc32)CC1 | -8 | 8 | 1 | -2 | 88* | -1
COc1cccc(Oc2nnnn2-c2ccccc2)c1 | -3 | 0 | -2 | 5 | -5 | 2
CCOc1nc(-c2ccccc2Cl)ccc1C#N | 3 | -4 | -3 | -2 | 71* | 0
CCn1c(=O)c(C(=O)NC(C)C)c(O)c2ccccc21 | -7 | -4 | -1 | 0 | 72* | -1
COc1ccc(-n2cc(-c3ccc(Cl)cc3)[nH]c2=S)cc1 | -3 | 7 | -1 | 9 | -13 | 7
COc1ccc(CCN(C)C2CCCN(S(=O)(=O)c3ccc(C)cc3)C2)cc1OC (stereo unspecified) | -7 | . | -1 | -1 | . | -7
O=C(COc1ccc(F)cc1Cl)Nc1cccc(S(=O)(=O)N2CCCC2)c1 | . | . | . | 0 | . | -1
Cc1cccc(CN2C(=O)N/C(=C/c3ccc(C)s3)C2=O)c1 | -2 | 1 | -6 | 0 | 90* | 3
CC(/C=N/NC(=S)Nc1cccc(S(=O)(=O)N(C)C)c1)c1ccccc1 (stereo unspecified) | 0 | 2 | 33* | 0 | 27 | -2
S=C(NCCCc1ccccc1)Nc1ccccc1 | 10 | . | 3 | 2 | . | -2
Cc1ccc(C(=O)Nc2cc(C(C)C)c(O)c(C(C)C)c2)cc1 | -6 | 0 | 7 | 3 | 74* | -3
N#C/C(=C\Nc1ccc2c(c1)OCCO2)c1nc2ccccc2[nH]1 | -14 | -4 | 2 | 3 | 74* | 7
SMILES | NS3 helicase inh | p97 ATPase inh | M18AAP inhibitor | CHOP UPR activ | CHOP inh | UPR XBP1 act
Cc1ccccc1OCCCCc1c(C)n[nH]c1C | -7 | -3 | -7 | 2 | 85* | 0
Cc1ccc(OCC(=O)N/N=C/c2ccc([N+](=O)[O-])o2)cc1 | 13 | 1 | 3 | 0 | 45 | -2
CCCCc1nc(NCC2CCCO2)c(C#N)c2c1COC(C)(C)C2 (stereo unspecified) | -5 | -4 | 0 | -2 | 86* | -5
CCn1c(Cc2cccn2C)nnc1SCC(=O)c1ccc(C)cc1 | 8 | 1 | 8 | 2 | 22 | 0
CC(C)c1ccc(NC(=S)N2CCN(S(=O)(=O)c3ccccc3)CC2)cc1 | 10 | . | 1 | 1 | . | -6
COC(=O)c1sccc1NC(=O)Nc1cccc(Cl)c1Cl | -4 | 2 | 1 | 0 | 84* | 3
O=C(NCC1OCCc2ccccc21)c1cc(COc2ccc(F)cc2Cl)on1 (stereo unspecified) | -5 | 0 | 5 | -1 | 10 | -1
Cc1cccc(N(CC(=O)NCc2ccco2)C(=O)CCC(=O)Nc2nccs2)c1C | -2 | . | 7 | -1 | . | -2
C=CCN(Cc1nc(-c2ccccc2)no1)C(=O)c1ccco1 | 14 | . | 2 | 1 | . | 2
COc1cc(OC)cc(C(=O)Nc2ccn(C)n2)c1 | . | . | . | 1 | . | -1
Cn1c2c(c(=O)n(C)c1=O)C(C(F)(F)F)(C(F)(F)F)N=C(c1ccc(Cl)cc1)N2 | 1 | 0 | -3 | 15 | 77* | 8
Cc1cc(O)c2c(c1)C(=O)c1cccc(O)c1C2=O | 9 | -4 | 7 | . | 3 | .
Cc1sc2ncn(CC(=O)NCCCC(=O)N3CCN(Cc4ccc5c(c4)OCO5)CC3)c(=O)c2c1C | -2 | 0 | -14 | 0 | 17 | -2
Oc1cccc(C(=S)N2CCN(Cc3ccccc3)CC2)c1 | 12 | 6 | 29* | 2 | 26 | 0
CCc1ccc(OCC(=O)NC(NC(=S)Nc2ccccc2C)C(Cl)(Cl)Cl)cc1 (stereo unspecified) | 26 | -1 | 3 | 2 | 10 | 3
O=[N+]([O-])c1ccc(O)c(/C=N\N=C2c3ccccc3-c3ccccc32)c1 | 18 | -4 | -4 | 3 | 79* | 5
CCOC(=O)C(C(=O)OCC)c1cc(Br)c2noc3c2c1C(=O)c1ccccc1-3 | 16 | -2 | -2 | -7 | 110* | -11
Cc1ccc(-c2nc3cc(N)ccc3o2)c(C)c1 | 5 | -1 | 5 | -1 | 54 | -5
O=C(c1cccc(NS(=O)(=O)c2cccc(C(F)(F)F)c2)c1)N1CCOCC1 | -6 | . | -16 | 3 | . | -5
O=C(c1ccc(Cl)cc1)C(Cn1cncn1)C(Sc1ccccc1)c1ccccc1 (stereo unspecified) | -8 | -4 | 2 | 1 | 78* | 0
COC(=O)c1cccc(NC(=O)CN2CCOCC2)c1 | -3 | -1 | 2 | 0 | 72* | 2
COc1cc(NC(=O)CN2C(=O)CN(C)C2=O)c(C)cc1[N+](=O)[O-] | -3 | 4 | 1 | 2 | 25 | -3
CCOC1(OCC)C(c2ccc(N)cc2)C(C#N)(C#N)C1(OCC)OCC (stereo unspecified) | 6 | 2 | -7 | 0 | 88* | 0
S=C(N/N=C/c1ccc(Cl)cc1)N1CCOCC1 | 3 | 1 | 30* | 10 | -53 | 4

From PubChem
